Source: PubChem BioAssay
KCNQ1 block: inhibitors of human KCNQ1 potassium channel; B-score at 10 µM; P51787; 1.3% of 310,000 active; CHO-K1 KCNQ1, FluxOR thallium flux fluorescence; hits give high values; AID 2642;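 active = compounds whose thallium flux B-score, printed positive for inhibition, exceeds three library SD while starting fluorescence stays within three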;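 note: channel opened by potassium depolarization with thallium stimulus after 20 min compound exposure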
hERG rescue: hERG (human) protection from proarrhythmic block | 0.51% of 310,000 active | Q12809 | CHO-hERG, FluxOR thallium flux, dofetilide IC70 present | activation (rescue from dofetilide block), less the hit threshold, % at 10 µM;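 active = activation above the mean of controls blocked by dofetilide plus 5 SD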;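 note: thallium influx through hERG after potassium depolarization seen as dye fluorescence rise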
Target sequence (Q12809 whole entry, looked up): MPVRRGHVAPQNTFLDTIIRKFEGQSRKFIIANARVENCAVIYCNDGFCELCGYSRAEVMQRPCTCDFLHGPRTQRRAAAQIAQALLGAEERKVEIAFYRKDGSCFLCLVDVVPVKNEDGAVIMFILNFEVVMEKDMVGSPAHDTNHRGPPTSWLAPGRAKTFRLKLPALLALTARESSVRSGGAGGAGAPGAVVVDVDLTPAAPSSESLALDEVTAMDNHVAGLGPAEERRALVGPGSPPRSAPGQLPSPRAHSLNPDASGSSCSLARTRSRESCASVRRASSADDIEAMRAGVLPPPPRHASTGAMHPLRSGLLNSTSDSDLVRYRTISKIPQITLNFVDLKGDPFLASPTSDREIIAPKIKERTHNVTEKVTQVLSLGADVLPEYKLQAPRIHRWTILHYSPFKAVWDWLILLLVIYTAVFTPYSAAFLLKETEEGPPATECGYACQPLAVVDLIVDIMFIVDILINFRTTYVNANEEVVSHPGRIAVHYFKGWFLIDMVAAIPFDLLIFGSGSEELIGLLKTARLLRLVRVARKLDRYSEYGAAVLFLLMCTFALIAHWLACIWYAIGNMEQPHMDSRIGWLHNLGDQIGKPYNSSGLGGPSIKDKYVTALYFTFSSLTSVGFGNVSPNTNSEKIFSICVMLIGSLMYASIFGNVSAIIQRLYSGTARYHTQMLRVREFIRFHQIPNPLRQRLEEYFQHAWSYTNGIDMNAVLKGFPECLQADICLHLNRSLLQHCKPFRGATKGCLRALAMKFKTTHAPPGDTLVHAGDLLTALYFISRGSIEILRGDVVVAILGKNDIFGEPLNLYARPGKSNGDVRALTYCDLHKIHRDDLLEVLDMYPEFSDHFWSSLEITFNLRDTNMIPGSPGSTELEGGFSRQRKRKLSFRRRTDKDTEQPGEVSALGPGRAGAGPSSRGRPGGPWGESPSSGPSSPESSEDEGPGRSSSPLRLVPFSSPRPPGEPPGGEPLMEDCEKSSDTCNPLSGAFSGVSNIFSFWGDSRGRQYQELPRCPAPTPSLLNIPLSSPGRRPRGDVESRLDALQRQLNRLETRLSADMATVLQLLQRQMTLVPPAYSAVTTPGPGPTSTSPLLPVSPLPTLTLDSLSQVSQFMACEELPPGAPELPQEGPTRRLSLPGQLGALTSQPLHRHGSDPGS
PHOSPHO1 block: PHOSPHO1 (human) inhibition | Q8TCT1 | recombinant PHOSPHO1, absorbance phosphatase assay | inhibition, % at 13.3 µM | 1.1% of 290,000 active | AID 1565; in the data active = inhibition above about 60%
KCNK3 inh: human KCNK3 channel inhibition, primary screen; O14649; CHO-KCNK3 thallium flux, FluxOR fluorescence; hits give low values; B-score at 10 µM; 0.84% of 340,000 active; AID 602410;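 active = B-score under library mean minus 4 SD, starting fluorescence ratio at most library mean plus 5 SD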;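 note: more negative B-score means stronger inhibition of thallium flux through KCNK3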
KCNK9 inh: blocks the human KCNK9 two-pore domain potassium channel; Q9NPC2; HEK293 KCNK9, FluxOR thallium flux fluorescence; hits give low values; B-score at 10 µM; 1.2% of 310,000 active;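 active = ratio B-score over 3 SD below the library mean, with starting fluorescence within 5 SD of its mean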;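 note: negative B-score means less thallium flux so channel inhibition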
KCNQ1 pot: potentiates or activates the human KCNQ1 potassium channel; P51787; CHO-K1 KCNQ1, thallium flux FluxOR fluorescence; hits give high values; B-score at 10 µM; 0.35% of 310,000 active;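 active = fluorescence ratio B-score, a plate-corrected score, at least three library SD, with initial intensity B-score within 5 SD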
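Medium – assay buffer, equal DMSO in all wells · Material – CHO-K1 cell line with stable KCNQ1 potassium channel expression · Signal – kinetic FluxOR thallium fluorescence, 10-s 1-Hz baseline, 110-s post-stimulus read · Compound – single concentration per compound, DMSO matched to controls · Schedule – 37 °C overnight plating, 90-min dark dye load, 20-min compound pretreatment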
KCNK9 block conf: human KCNK9 inhibitor confirmation; HEK293 KCNK9 cells, FluxOR thallium flux fluorescence; inhibition, % at 10 µM; shares compounds with KCNK9 inh; 43% of 4,900 active;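 active = thallium signal inhibited by more than 5 SD of the compound-free buffer control wells, on both duplicate plates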
Kir21 sel: tests whether KCNK9 modulators also affect mouse Kir2.1; shares compounds with KCNK9 inh; Kir2.1 cells, FluxOR thallium flux fluorescence; inhibition, % at 10 µM; 4% of 4,900 active;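 active = thallium signal drop more than 5 SD beyond the mean of the no-compound control wells, seen in both duplicate plates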;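 note: signal is fluorescence rise after thallium addition divided by baseline fluorescence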
HEK293 Tl ctr: second check of KCNK9 modulator effects in non-induced HEK293 cells; 40% of 4,900 active; AID 492997; inhibition, % at 10 µM; FluxOR thallium flux; shares compounds with KCNK9 inh;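 active = thallium signal drop beyond 5 SD of the untreated control mean, on both duplicate plates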
Hits are given with their value; . = inactive; / = no result given. Hits are enriched below; roughly 4% of the tested compounds scored in any of these assays.

SMILES | KCNQ1 block | hERG rescue | PHOSPHO1 block | KCNK3 inh | KCNK9 inh | KCNQ1 pot | KCNK9 block conf | Kir21 sel | HEK293 Tl ctr
Clc1cccc(CSc2nccn2-c2ccccc2)c1 | . | . | . | . | . | . | . | . | .
O=[N+]([O-])c1ccccc1S(=O)(=O)NCc1cccnc1 | . | . | . | . | . | . | / | / | /
Cc1c(NC(=O)/C(C#N)=C/c2ccc(-c3ccccc3Cl)o2)c(=O)n(-c2ccccc2)n1C | . | . | . | . | . | . | / | / | /
Cc1ccccc1-n1c(SCc2csc(Nc3ccccc3)n2)nnc1-c1cccnc1 | . | . | . | . | . | . | / | / | /
CSc1cnn(Cc2ccccc2)c(=O)c1SCc1ccccc1 | . | . | . | . | . | . | . | 40% | 44%
CCOC(=O)c1c(C)[nH]c(C)c1C(=O)CSc1nc2ccccc2c(=O)n1-c1ccccc1C | . | . | . | . | -9.6 | . | 32% | . | 34%
COC(=O)C[C@H]1c2cc(C(F)(F)F)ccc2S(=O)(=O)N1Cc1ccccc1 | . | . | / | . | . | . | / | / | /
CC(CC(=O)Nc1cccc(Cl)c1)c1ccccc1 (configuration not stated) | . | . | . | . | . | . | / | / | /
OCC1(Cc2ccccc2C(F)(F)F)CCN(Cc2ccc3c(c2)CCO3)CC1 | . | . | . | . | . | . | . | . | .
CC(C)CN1C(=O)C(=O)N(CC(=O)NCc2ccc3c(c2)OCO3)C1=O | . | . | . | . | . | . | / | / | /
Cc1cc(/C=N/Nc2ccc([N+](=O)[O-])cn2)c(C)n1-c1ccccc1 | . | . | . | . | . | . | / | / | /
CCCCCCC(=O)N1CCCC(c2nc(-c3cccc(OC)c3)no2)C1 (configuration not stated) | . | . | . | . | . | . | . | . | .
COc1cc(/C=C2/C(=O)N(c3ccc(Br)cc3)N=C2C)cc([N+](=O)[O-])c1O | . | . | . | / | . | . | / | / | /
Cc1c(C(=O)NCCSCc2c(F)cccc2Cl)cnn1-c1ccc(Cl)cc1 | . | . | . | . | . | . | . | . | .
Cc1ccc(CSc2nnc(Cn3c(=O)sc4ccccc43)n2C)cc1 | . | . | . | . | . | . | / | / | /
Nc1ncnc2c1ncn2C1CCCC(CO)O1 (configuration not stated) | / | / | / | . | / | / | / | / | /
CCCN1CCN(C(=O)C2CCN(S(=O)(=O)c3ccc4c(c3)NC(=O)C(C)S4)CC2)CC1 (configuration not stated) | . | . | . | . | . | . | / | / | /
CCOC(=O)CC(NC(=O)c1cccc2c1C(=O)N(Cc1cccnc1)C2)c1ccc(OC(C)C)cc1 (configuration not stated) | . | . | . | . | . | . | . | . | .
COc1cc2c(cc1OC)-c1nc3ccccc3c(=O)n1C(C)(C)C2 | . | . | . | . | . | . | / | / | /
O=C(OCC(=O)N1CCCc2ccccc21)c1cccc(C(F)(F)F)c1 | . | . | / | . | . | . | . | . | .
O=c1nc(/C=C/c2ccccc2C(F)(F)F)cc(C(F)(F)F)[nH]1 | . | . | / | . | . | . | / | / | /
C/C=C/C=N\NC(=O)c1ccncc1 | . | . | . | . | . | . | / | / | /
NNC(=O)c1csc(-c2ccc(C(F)(F)F)cc2Cl)n1 | . | . | . | . | . | . | / | / | /
C/C(N)=C(/C#N)C(=O)CSc1cc(C)c2ccccc2n1 | . | . | . | . | . | . | / | / | /
CN(Cc1ccccc1)c1nc(N)c([N+](=O)[O-])c(NCc2ccccc2)n1 | . | . | . | . | -10 | . | 57% | . | 57%
SMILES | KCNQ1 block | hERG rescue | PHOSPHO1 block | KCNK3 inh | KCNK9 inh | KCNQ1 pot | KCNK9 block conf | Kir21 sel | HEK293 Tl ctr
COC(=O)c1sccc1NC(=S)N1CC(C)CC(C)C1 (configuration not stated) | . | . | . | . | . | . | . | . | 27.5%
O=C(NCc1cccnc1)c1cc(Sc2cccc(Cl)c2)nc2ccccc12 | . | . | . | . | -8.2 | . | 36% | . | .
Cc1ccc(C)c(S(=O)(=O)Nc2ccccc2C(=O)Nc2ccccc2N2CCOCC2)c1 | . | . | . | . | . | . | / | / | /
CCN(C(=O)COC(=O)c1cnc(C)cn1)c1c(N)n(Cc2ccccc2)c(=O)[nH]c1=O | / | / | / | . | / | / | / | / | /
COc1ccc(C(=O)COC(=O)/C=C/c2ccco2)cc1F | / | / | / | . | / | / | / | / | /
CCN(CC(=O)Nc1cccc(OC)c1)CC(=O)Nc1ccccc1C | . | . | . | . | . | . | / | / | /
O=C1N=C(N2CCOCC2)S/C1=C\c1ccncc1 | . | . | . | . | . | . | / | / | /
CCn1c(CNC(=O)COc2c(C)cccc2C)nnc1SCC(=O)Nc1nccs1 | . | . | . | . | . | . | / | / | /
Cc1ccccc1COc1ccc(/C=N/NC(=O)c2nnn(-c3nonc3N)c2CN2CCC(C)CC2)cc1 | . | . | . | . | . | . | . | . | .
O=C(NCCO)c1c(O)c2cccc3c2n(c1=O)CC3 | . | . | . | . | . | . | / | / | /
N#Cc1c(N)sc(=S)c2c1CCN(Cc1ccccc1)C2 | / | / | . | / | / | / | / | / | /
Cc1ccc(NC(=O)CSc2ccccc2NC(=O)c2ccccc2Cl)cc1Cl | . | . | . | . | -9.73 | . | 55.5% | . | .
CCCCCCCCN1[C@@H](CC(=O)OC)c2cc(C(F)(F)F)ccc2S1(=O)=O | . | . | / | . | . | . | . | . | .
COCCOC(=O)C1=C(C)NC(C)=C(C(=O)OCCOC)C1/C=C/c1ccccc1OC | . | . | . | . | . | . | . | . | .
CC(C)[C@@H]1CC[C@@H](C)C[C@H]1OC(=O)C[n+]1cc(-c2ccc(Cl)cc2)n2c1CCCCC2 | . | . | . | . | -13 | . | 60% | 70% | .
Cc1cc2c(cc1C)N(C(=O)CSC1=NCCS1)C(C)(C)c1ssc(=S)c1-2 | . | . | . | . | -8.6 | . | 50% | . | 31%
COc1ccc(NC(=O)C23CC4CC(C2)CC(c2ccccc2)(C4)C3)c(OC)c1 | . | . | . | . | . | . | . | . | .
